Bioassay records as filed in PubChem.
TPT1 inh: blocks Candida albicans tRNA 2'-phosphotransferase; hit rate 0.81% among 300,000; recombinant caTPT1, FP RNA substrate dephosphorylation; AID 1962; inhibition, % at 5 µM;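 active = inhibition above the mean of all tested compounds plus 3 SD, set per screening campaign, cut at about 24% in these data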;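 note: plate controls were DMSO alone for no effect and ferristatin control at 100 nM for full effect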
CSN inh: inhibitors of human CSN-mediated cullin deneddylation | Q92905 | Purified CSN, SCF-Nedd8-OG deneddylation, fluorescence polarization | inhibition, % at 12.5 µM | hit rate 0.38% among 360,000 | AID 651999;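 active = pattern-corrected inhibition above about 35%, with an unprinted fluorescence ratio check between 0.5 and 1.5, limit read from the data, passing the limit was not always enough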;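 note: 0% = enzyme with substrate and 100% = substrate without enzyme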
Target sequence (Q92905 whole entry, looked up, one chain of several): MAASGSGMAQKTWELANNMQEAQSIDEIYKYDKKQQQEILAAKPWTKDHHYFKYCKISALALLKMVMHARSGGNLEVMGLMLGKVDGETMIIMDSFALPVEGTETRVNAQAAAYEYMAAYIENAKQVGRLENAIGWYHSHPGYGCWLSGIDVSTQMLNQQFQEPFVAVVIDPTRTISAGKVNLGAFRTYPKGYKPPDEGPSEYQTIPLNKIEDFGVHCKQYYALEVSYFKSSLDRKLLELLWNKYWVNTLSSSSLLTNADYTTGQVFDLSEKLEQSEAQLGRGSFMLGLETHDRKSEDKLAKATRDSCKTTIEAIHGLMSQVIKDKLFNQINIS
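assay system = purified human Csn5 enzyme expressed in HEK293T cells | amount = 0.24 nM enzyme | buffer or medium = Tris/NaCl/DTT buffer, pH 7.5 | reagent = 10 nM SCFSkp2-Nedd8OG | compound = one concentration, 12.5 µM, 0.25% DMSO | times = 90 min reaction at room temperature | signal = FP | read-out basis = % inhibition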
Rpn11 inh: inhibitors of human proteasome Rpn11 | O00487 | human 26S proteasome, Ub4-pepOG fluorescence polarization; 20S core pre-blocked with epoxomicin | calls only at 20 µM | hit rate 0.59% among 360,000 | AID 588493;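 active = inhibition at 20 µM, scaled to each plate's controls, above about 33%, limit read from the data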
HNF4A DNA FP: change in binding of human HNF4 alpha to DNA; P41235; HNF4a-FITC DNA binding, fluorescence polarization, 1 h; activity change, % at 10 µM; hit rate 0.3% among 360,000; in the data active = activity change above about 30%, passing the limit was not always enough
HNF4a DNA conf: change in binding of human HNF4 alpha to DNA, retest | shares compounds with HNF4A DNA FP | HNF4A-FITC DNA binding, fluorescence polarization, 1 h | activity change, % at 12.5 µM | hit rate 99% among 210; call rule not given here
* = called active by the depositor; i = inactive; · = not tested or not shown; + = active, no number. In the library only some 1.5% were active in any assay of this set; here they are far more common.

SMILES	TPT1 inh	CSN inh	Rpn11 inh	HNF4A DNA FP	HNF4a DNA conf
COc1ccc(CCN2C(=O)C=CC2=O)cc1OC	·	-1.7	i	-1.1	·
CC(=O)Oc1ccc(C(=O)Cc2ccc3ccccc3n2)c(O)c1C	14.8	20.6	·	37.8*	50.0*
CCOC(=O)c1c(C)c(C)n2c1NC(=O)C2	·	21.3	·	56.6*	65.1*
CS(=O)(=O)N1CCCC(C(=O)Nc2ccc(F)c(F)c2)C1 (centres undefined)	·	4.7	i	-4.7	·
CC(C)C[C@H]1CN([C@@H](Cc2ccc(O)cc2)CN2CCC[C@H]2CN2C(=O)C(=O)NC[C@@H]2Cc2ccccc2)C(=O)C(=O)N1CC1CCCCCC1	·	0.3	·	2.0	·
O=C(Nc1ccc2c(c1)OCCO2)C(C1CC1)N1CCN(c2ccc(F)cc2)CC1 (centres undefined)	·	13.9	i	-0.8	·
Cc1ccc(Nc2nc(Cl)c(C=O)s2)cc1Cl	13.2	25.1	·	44.3*	43.7*
Cc1c(-c2ccc(/C=N/NC(=O)C(=O)Nc3ccccc3F)o2)cccc1[N+](=O)[O-]	-0.8	15.2	·	78.6*	35.1*
Cc1ccc(OCC(=O)Nc2sc3c(c2C#N)CC(C)(C)NC3(C)C)cc1	7.4	4.8	i	3.2	·
Cc1cc(C)cc(C(=O)N2CCCCC2)c1	·	0.9	i	3.7	·
COC(=O)c1ccc(S(=O)(=O)NNC(=O)c2ccc(S(=O)(=O)N3CCCCC3)cc2)cc1	2.9	-6.3	i	-2.6	·
N#C/C(=C/c1ccc(-c2ccc([N+](=O)[O-])cc2)o1)c1nnc(N2CCOCC2)n1-c1ccccc1	·	16.3	i	48.0*	37.6*
COC(=O)c1cc(C(=O)c2cc(F)ccc2O)cn2c(=O)c3c(C)c(C)sc3nc12	5.0	7.6	i	68.0*	65.7*
Cc1cccc(NC(=O)c2sc3nc(-c4ccc(F)cc4)cn3c2C)n1	23.8	35.9*	·	36.6*	38.0*
CC(=O)c1ccc(NC(=O)c2ccc(NC(=O)c3ccco3)cc2)cc1	0.6	19.8	+	86.4*	111.0*
Cc1ccc(NC(=O)C(C)SCc2nc3sc(C)c(C)c3c(=O)[nH]2)nc1 (centres undefined)	8.0	6.5	i	6.1	·
C/C(N)=C(/C#N)C(=O)COC(=O)CC1CCCC1	-6.1	5.6	i	1.6	·
O=C(NCCCN1CCCC1)c1[nH]c(C(F)(F)F)nc1-c1ccccc1	·	0.7	i	0.2	·
COc1ccc(C2CC(c3ccccc3)=NN2S(=O)(=O)c2ccccc2)cc1 (centres undefined)	-0.3	5.8	i	76.7*	59.3*
COc1ccc2c(c1)C1=NN(/C(C)=C\C(C)=O)C(c3ccccc3)C1CC2 (centres undefined)	16.1	8.6	i	40.1*	53.5*
N#Cc1ccsc1NC(=O)c1ccc2ncsc2c1	·	58.9*	·	69.1*	77.3*
O=C(/C=C/c1cn(-c2ccccc2)nc1-c1cccnc1)N1CCCCC1	-0.8	-3.0	i	-1.7	·
N#C/C(=C\C1=C(N2CCOCC2)C(=C/c2cccc([N+](=O)[O-])c2)/CC1)C(=O)Nc1ccccc1F	14.3	24.5	·	53.5*	55.6*
N#C/C(=C/C1=C(N2CCOCC2)C(=C/c2cccc([N+](=O)[O-])c2)/CC1)C(=O)Nc1ccccc1F	·	53.2*	i	48.6*	64.8*
COc1ccc2cc(C(c3nnnn3CCc3ccccc3)N3CCC(O)CC3)c(=O)[nH]c2c1 (centres undefined)	11.3	13.5	·	55.2*	51.4*
SMILES	TPT1 inh	CSN inh	Rpn11 inh	HNF4A DNA FP	HNF4a DNA conf
O=C(O)c1cccc(Nc2ccncc2[N+](=O)[O-])c1	-5.4	0.3	i	1.2	·
O=C(N/N=C/c1coc2ccccc2c1=O)c1cc(Br)ccc1O	3.4	26.7	i	46.3*	34.9*
Cc1ccc(S(=O)(=O)N2[C@@H](c3ccc(Br)cc3)C(C(=O)O)=C[C@H]2C(C)(C)C)cc1	·	0.8	i	1.4	·
Cc1cc2nc3n(c2cc1C)CC1CC(C(=O)NCC2CC2)N(C)C31 (centres undefined)	-1.4	0.9	i	2.1	·
COc1ccccc1/C=C/C(=O)c1ccc(Cl)cc1	-1.5	5.5	i	7.6	·
N#Cc1cc(Oc2ccc3ccccc3c2)c(-n2nnc3ccccc32)cc1C#N	0.7	-4.6	i	61.6*	36.4*
Cc1ccc2cc(/C=N/NC(=O)c3ccc(F)cc3)c(Cl)nc2c1	1.6	5.3	i	0.8	·
COc1ccc(C)cc1N(CC(=O)N1CCCCCC1)S(C)(=O)=O	1.7	3.3	i	-0.1	·
Cc1cc2nc[nH]c(=O)n2n1	·	1.2	i	-0.9	·
CCN1/C(=N\N)c2cccc3cccc1c23	-3.4	51.4*	·	57.4*	72.2*
CC12CCC(C3NC(=S)NN=C31)C2(C)C (centres undefined)	·	0.0	i	-0.9	·
CC1N(C)c2cc(NC(=O)c3ccco3)ccc2C1(C)C (centres undefined)	3.3	102.4	·	52.5*	40.7*
COC(=O)C1=C(C)OC(N)=C(C#N)C1c1ccccc1F (centres undefined)	0.8	2.5	i	0.0	·
Cc1ccc(C(=O)C(C)OC(=O)c2cc(=O)[nH]c3ccccc23)cc1 (centres undefined)	-2.5	1.8	i	-0.1	·
Cc1ccc2nc(-c3ccc(C#N)cc3)c(Cc3cccc(Cl)c3)n2c1	·	8.4	i	3.7	·
N#Cc1ccc(C(=O)N2CCCCC2c2cc(C(=O)Nc3ccc4c(c3)OCO4)no2)cc1 (centres undefined)	·	-0.1	i	-0.5	·
